KCNQ1 act – human KCNQ1 channel potentiation or activation. P51787. CHO-K1 KCNQ1, thallium flux FluxOR fluorescence; stronger effect = higher value. B-score at 10 µM. 310,000 compounds, 0.35% hits. AID 2648;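 active = fluorescence ratio B-score, a plate-corrected score, at least three library SD, with initial intensity B-score within 5 SD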
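System: CHO-K1 cells stably expressing KCNQ1 / Medium: assay buffer for compound exposure, DMSO matched across wells / Reagent: thallium- and potassium-containing depolarizing buffer / Compound: one concentration, matched DMSO / Incubation: 20 min compound pretreatment at room temperature / Measured by: kinetic FluxOR fluorescence, 10 s baseline plus 110 s post-stimulus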
Kir21 block – inhibitors of mouse Kir2.1 inward-rectifier potassium channel; HEK293-Kir2.1, FluxOR thallium flux fluorescence; stronger effect = lower value; B-score at 10 µM; 310,000 compounds, 0.85% hits; AID 1672;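 active = fluorescence ratio B-score at or below minus 3 SD of library scores, with starting-brightness B-score within 2 SD, cut at about -4.2 in these data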;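 note: channel flux triggered by added potassium and thallium sulfate stimulus; B-score of peak minus minimum fluorescence over baseline after thallium stimulus; more negative B-score means stronger Kir2.1 block with less thallium influx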
Target sequence (P35561 whole entry, looked up): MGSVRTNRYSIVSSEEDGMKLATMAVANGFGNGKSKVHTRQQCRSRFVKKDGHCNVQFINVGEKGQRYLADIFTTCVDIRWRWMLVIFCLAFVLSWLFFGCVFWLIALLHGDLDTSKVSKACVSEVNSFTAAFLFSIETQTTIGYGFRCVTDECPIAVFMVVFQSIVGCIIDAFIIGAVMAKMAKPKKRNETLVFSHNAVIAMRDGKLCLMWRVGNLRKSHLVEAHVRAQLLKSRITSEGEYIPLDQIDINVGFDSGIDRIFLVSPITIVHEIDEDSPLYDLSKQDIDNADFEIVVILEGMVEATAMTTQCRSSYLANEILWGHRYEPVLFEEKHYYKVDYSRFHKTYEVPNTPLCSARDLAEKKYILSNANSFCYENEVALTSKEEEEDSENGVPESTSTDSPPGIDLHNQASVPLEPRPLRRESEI
KCNQ1 inh – human KCNQ1 channel inhibition; P51787; 310,000 compounds, 1.3% hits; AID 2642; CHO-K1 KCNQ1, FluxOR thallium flux fluorescence; stronger effect = higher value; B-score at 10 µM;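 active = compounds whose thallium flux B-score, printed positive for inhibition, exceeds three library SD while starting fluorescence stays within three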;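 note: channel opened by potassium depolarization with thallium stimulus after 20 min compound exposure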
hERG protect – compounds protecting human hERG from proarrhythmic drug block. Q12809. AID 1511. CHO-hERG, FluxOR thallium flux, dofetilide IC70 present. 310,000 compounds, 0.51% hits. activation (rescue from dofetilide block), less the hit threshold, % at 10 µM;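 active = activation above the mean of controls blocked by dofetilide plus 5 SD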;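 note: thallium influx through hERG after potassium depolarization seen as dye fluorescence rise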
KCNK3 block – human KCNK3 channel inhibition, primary screen; O14649; CHO-KCNK3 thallium flux, FluxOR fluorescence; stronger effect = lower value; B-score at 10 µM; 340,000 compounds, 0.84% hits; AID 602410;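 active = B-score under library mean minus 4 SD, starting fluorescence ratio at most library mean plus 5 SD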;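 note: more negative B-score means stronger inhibition of thallium flux through KCNK3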
KCNK9 block – inhibitors of human KCNK9 two-pore domain potassium channel; B-score at 10 µM; 310,000 compounds, 1.2% hits; HEK293 KCNK9, FluxOR thallium flux fluorescence; stronger effect = lower value;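 active = ratio B-score over 3 SD below the library mean, with starting fluorescence within 5 SD of its mean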;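 note: negative B-score means less thallium flux so channel inhibition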
KCNK9 inh conf – confirmation of human KCNK9 potassium channel inhibitors; shares compounds with KCNK9 block; HEK293 KCNK9 cells, FluxOR thallium flux fluorescence; inhibition, % at 10 µM; 4,900 compounds, 43% hits;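 active = thallium signal inhibited by more than 5 SD of the compound-free buffer control wells, on both duplicate plates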;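 note: 0% = assay buffer control wells without compound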
Kir21 sel – mouse Kir2.1 off-target activity of KCNK9 modulators | shares compounds with KCNK9 block | Kir2.1 cells, FluxOR thallium flux fluorescence | inhibition, % at 10 µM | 4,900 compounds, 4% hits;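 active = thallium signal drop more than 5 SD beyond the mean of the no-compound control wells, seen in both duplicate plates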;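 note: signal is fluorescence rise after thallium addition divided by baseline fluorescence; plate controls were assay buffer only for no effect and full block by chlorpromazine control for full effect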
KCNK9 uninduced – second counter-screen for KCNK9 modulators: effect in non-induced cells; shares compounds with KCNK9 block; non-induced KCNK9-HEK293, FluxOR thallium flux; inhibition, % at 10 µM; 4,900 compounds, 40% hits; AID 492997;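 active = thallium signal drop beyond 5 SD of the untreated control mean, on both duplicate plates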;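 note: plate controls were buffer only IC0 wells for no effect and SID17386958 at its maximal inhibitory level for full effect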
Numbers without * were called inactive; i = inactive; nt = no result shown; ! = not confirmed by another sample. Hits are enriched below; roughly 3.7% of the tested compounds scored in any of these assays.

SMILES	KCNQ1 act	Kir21 block	KCNQ1 inh	hERG protect	KCNK3 block	KCNK9 block	KCNK9 inh conf	Kir21 sel	KCNK9 uninduced
Cc1ccc(NC(=O)COC(=O)CCC2CCCC2)c(Br)c1	nt	nt	nt	nt	i	nt	nt	nt	nt
COC(=O)C(Cc1ccc(OC(=O)c2ccc(C(F)(F)F)cc2)cc1)N1Cc2ccccc2C1=O (stereo unspecified)	i	2.07	6*	-10.1	i	i	i	i	i
Cc1cc(N2CCOCC2)nc(N2CCOCC2)n1	i	0.04	i	-3.8	i	i	nt	nt	nt
Cc1ccc(NC(=O)CSc2nc3ccccc3c(=O)n2CCCC(=O)NCCCN2CCOCC2)cc1	i	-0.82	i	-4.9	i	i	nt	nt	nt
Cc1cccc(NC(=O)CSc2cc(C)c(C#N)c3nc4ccccc4n23)c1	i	0.28	i	-10.4	i	i	i	i	i
CC1CN(C(=O)CCNC(=O)c2ccc(Br)cc2)CC(C)O1 (stereo unspecified)	i	1.03	i	-2.7	i	i	nt	nt	nt
COc1cccc(C2c3[nH]c4ccccc4c3CCN2CCCn2cccn2)c1 (stereo unspecified)	i	0.04	i	-8.3	i	i	nt	nt	nt
CC(Sc1ccccc1)C(=O)N1CCN(S(=O)(=O)c2ccccc2F)CC1 (stereo unspecified)	i	0.55	i	-6.0	i	i	nt	nt	nt
CCCCCC(=O)Nc1ccccc1N1CCN(c2ccccc2)CC1	i	0.14	i	-4.5	-10.5*	-12.8*	49.0%*	i	36.5%*
COc1ccc(/C=C/C(=O)c2ccc3c(c2)OCO3)c(OC)c1	i	-1.15	i	-5.0	i	i	nt	nt	nt
NC(=NCCCCCCN=C(N)/N=C(\N)Nc1ccc(Cl)cc1)/N=C(\N)Nc1ccc(Cl)cc1	12*!	-0.15	i	-5.0	i	-10.2*	50.5%*	38.5%*	i
COc1ccc(F)cc1C(=O)C1CCCN(Cc2cn(C)c3ccccc23)C1 (stereo unspecified)	i	-2.65	i	-10.1	i	i	i	i	i
COc1ccccc1N1CCN(Cc2cc3c(cc2Br)OCCO3)CC1	i	-1.13	i	-8.1	i	i	i	i	i
COc1ccc(NC2CCCN(C(=O)c3ccc4[nH]c(C)c(C)c4c3)C2)cc1 (stereo unspecified)	i	0.42	i	-5.1	i	-11.8*	i	i	i
Cc1cc(C)c(OCC(=O)Nc2ccccc2N2CCCCC2)c(C)c1	i	0.85	i	-10.0	i	i	nt	nt	nt
CC(=O)N(CCC(c1ccco1)C(C)C)Cc1ccc(OC(C)C)cc1 (stereo unspecified)	i	-3.01	i	-16.3	i	-16.1*	37.0%*	i	43.0%*
CC(C)Sc1nnc([C@H](Cc2c[nH]c3ccccc23)NC(=O)OC(C)(C)C)o1	i	1.23	i	-13.4	i	i	nt	nt	nt
CC(=O)Nc1ccc2c(c1)Cc1c(F)cccc1-2	nt	nt	nt	nt	i	nt	nt	nt	nt
CCOc1ccccc1N1CCN(C(=O)C(Sc2ccccc2)c2ccccc2)CC1 (stereo unspecified)	i	0.83	i	-8.6	i	-12.2*	56.0%*	i	28.5%*
O=C(Nc1cccc(Cl)c1N1CCCC1)c1ccc(Br)o1	i	-2.71	i	-16.2	i	-9.34*	27.5%*	i	32.0%*
CC1=CC(C)(C)N2C(=O)C3(NCCc4c3[nH]c3ccccc43)c3cccc1c32 (stereo unspecified)	i	1.32	i	-0.4	i	i	nt	nt	nt
Fc1ccc(Cn2c(SCc3ccc(F)c(C(F)(F)F)c3)nnc2C(F)(F)F)cc1	i	-0.37	i	-9.5	i	-10.2*	41.5%*	i	44.5%*

Screening results from PubChem BioAssay.
